Screens: PubChem BioAssay, Johns Hopkins Ion Channel Center
Shown are actives, neighbours in structure and some others; about 3.1% of the full set was active somewhere.
KCNQ1 pot: human KCNQ1 channel potentiation or activation; P51787; CHO-K1 KCNQ1, thallium flux FluxOR fluorescence; hits give high values; B-score at 10 µM; actives 0.35% (n = 310,000);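 active = fluorescence ratio B-score, a plate-corrected score, at least three library SD, with initial intensity B-score within 5 SD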
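Material: CHO-K1 cells stably expressing KCNQ1. Medium: assay buffer for compound exposure, DMSO matched across wells. Reagent: K+/Tl+ depolarizing stimulus. Compound dosing: single-concentration screen. Times: 37 °C overnight plating, 90-min dark dye load, 20-min compound pretreatment. Technique: FluxOR Tl+ flux fluorescence.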
KCNK3 block: human KCNK3 channel inhibition, primary screen. O14649. actives 0.84% (n = 340,000). CHO-KCNK3 thallium flux, FluxOR fluorescence; hits give low values. B-score at 10 µM;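 active = B-score under library mean minus 4 SD, starting fluorescence ratio at most library mean plus 5 SD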;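 also: more negative B-score means stronger inhibition of thallium flux through KCNK3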
hERG protect: compounds protecting human hERG from proarrhythmic drug block; CHO-hERG, FluxOR thallium flux, dofetilide IC70 present; AID 1511; actives 0.51% (n = 310,000); Q12809; activation (rescue from dofetilide block), less the hit threshold, % at 10 µM;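 active = activation above the mean of controls blocked by dofetilide plus 5 SD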;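 also: thallium influx through hERG after potassium depolarization seen as dye fluorescence rise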
Target sequence (Q12809 whole entry, looked up): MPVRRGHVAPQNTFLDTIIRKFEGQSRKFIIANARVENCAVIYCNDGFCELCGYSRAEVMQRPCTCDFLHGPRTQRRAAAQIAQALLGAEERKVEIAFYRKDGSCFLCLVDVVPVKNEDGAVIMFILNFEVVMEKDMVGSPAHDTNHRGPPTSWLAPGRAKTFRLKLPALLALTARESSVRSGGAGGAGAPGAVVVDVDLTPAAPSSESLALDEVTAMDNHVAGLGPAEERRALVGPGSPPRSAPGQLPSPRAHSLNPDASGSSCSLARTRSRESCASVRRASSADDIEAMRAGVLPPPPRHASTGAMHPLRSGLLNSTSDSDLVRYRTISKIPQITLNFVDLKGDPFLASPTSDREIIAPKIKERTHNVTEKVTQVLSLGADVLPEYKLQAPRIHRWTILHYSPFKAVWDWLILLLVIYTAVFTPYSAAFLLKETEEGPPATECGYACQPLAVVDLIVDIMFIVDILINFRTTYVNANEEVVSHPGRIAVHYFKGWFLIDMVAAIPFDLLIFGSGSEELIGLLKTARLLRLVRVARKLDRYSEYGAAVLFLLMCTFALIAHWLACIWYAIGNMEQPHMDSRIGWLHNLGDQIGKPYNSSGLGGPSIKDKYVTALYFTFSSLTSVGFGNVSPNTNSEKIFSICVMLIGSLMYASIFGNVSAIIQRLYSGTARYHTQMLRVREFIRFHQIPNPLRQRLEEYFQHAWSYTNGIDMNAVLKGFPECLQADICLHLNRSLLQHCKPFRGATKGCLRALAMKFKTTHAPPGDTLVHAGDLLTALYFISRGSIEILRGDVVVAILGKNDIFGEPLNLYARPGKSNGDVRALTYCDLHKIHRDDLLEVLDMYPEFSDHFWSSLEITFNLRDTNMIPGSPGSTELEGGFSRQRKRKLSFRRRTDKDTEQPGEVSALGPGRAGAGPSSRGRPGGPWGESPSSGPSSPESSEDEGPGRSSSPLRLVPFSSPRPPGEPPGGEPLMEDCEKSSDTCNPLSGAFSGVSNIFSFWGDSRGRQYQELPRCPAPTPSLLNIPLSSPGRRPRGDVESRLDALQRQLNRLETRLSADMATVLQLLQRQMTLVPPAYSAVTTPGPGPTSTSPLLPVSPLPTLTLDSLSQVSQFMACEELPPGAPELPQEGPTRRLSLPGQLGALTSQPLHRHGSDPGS
KCNQ1 inh: inhibitors of human KCNQ1 potassium channel; AID 2642; CHO-K1 KCNQ1, FluxOR thallium flux fluorescence; hits give high values; actives 1.3% (n = 310,000); P51787; B-score at 10 µM;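 active = compounds whose thallium flux B-score, printed positive for inhibition, exceeds three library SD while starting fluorescence stays within three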;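 also: channel opened by potassium depolarization with thallium stimulus after 20 min compound exposure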
KCNK9 inh: blocks the human KCNK9 two-pore domain potassium channel. AID 488922. HEK293 KCNK9, FluxOR thallium flux fluorescence; hits give low values. B-score at 10 µM. Q9NPC2. actives 1.2% (n = 310,000);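 active = ratio B-score over 3 SD below the library mean, with starting fluorescence within 5 SD of its mean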;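 also: negative B-score means less thallium flux so channel inhibition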
Active calls of the source: *.

COc1cccc(OCCNc2cc(N3CCCCC3)ccc2[N+](=O)[O-])c1 was read as KCNQ1 pot inactive, KCNK3 block inactive, hERG protect -13, KCNQ1 inh inactive and KCNK9 inh -7.9*.
For O=C1C(Cl)=C(N2CCCCC2)C(=O)C(Cl)=C1c1cnc(N2CCCCC2)s1 the results were KCNQ1 pot inactive, KCNK3 block inactive, hERG protect -3, KCNQ1 inh 7* and KCNK9 inh inactive.
`COc1cccc(CN2CCN(c3cccc(C(F)(F)F)c3)CC2)c1OC` gave KCNQ1 pot inactive, KCNK3 block inactive, hERG protect -13, KCNQ1 inh inactive and KCNK9 inh inactive.
Screening Cc1ccc(C(=O)Nc2cccc(C(=O)NCc3ccccc3)c2)o1 returned KCNQ1 pot inactive, KCNK3 block inactive, hERG protect -10, KCNQ1 inh inactive and KCNK9 inh inactive.
Screening CCCCCCN1CC(=O)N2[C@@H](Cc3c([nH]c4ccccc34)C2(C)C)C1=O returned KCNQ1 pot inactive, KCNK3 block inactive, hERG protect -4, KCNQ1 inh inactive and KCNK9 inh inactive.
For O=C(N/N=C1/C(=O)c2cccc3cccc1c23)c1ccc(Cl)cc1 the results were KCNQ1 pot 41*, KCNK3 block inactive, hERG protect 53*, KCNQ1 inh inactive and KCNK9 inh inactive.
`Cc1cc(/C=C(\C#N)c2nc3ccccc3[nH]2)c(C)n1C` gave KCNQ1 pot inactive, KCNK3 block inactive, hERG protect -6, KCNQ1 inh inactive and KCNK9 inh inactive.
For CC1CCc2c(sc3[nH]c(=S)n(C)c(=O)c23)C1 (stereo unspecified) the results were KCNQ1 pot 74*, KCNK3 block inactive, hERG protect 52*, KCNQ1 inh inactive and KCNK9 inh inactive.
`CC1(C)CC(=O)C=C(c2cccc3c2oc2ccccc23)C1` gave KCNQ1 pot inactive, KCNK3 block inactive, hERG protect -8, KCNQ1 inh 6* and KCNK9 inh inactive.
C=CCOc1ccc2c(c1)C(=NO)c1cc(OCC=C)ccc1-2 was read as KCNQ1 pot inactive, KCNK3 block inactive, hERG protect -1, KCNQ1 inh inactive and KCNK9 inh -7.8*.
For C/C(=N\NC(=O)c1cc2ccccc2cc1O)c1cccs1 the results were KCNQ1 pot inactive, KCNK3 block inactive, hERG protect -2, KCNQ1 inh inactive and KCNK9 inh inactive.
For O=C(CN1CCc2ccccc2C1)Nc1ccccc1C(=O)NC1CC1 the results were KCNK3 block inactive.
CCCn1cc(CN2CCC(n3nccc3NC(=O)CCOc3ccccc3)CC2)c(C)n1 was read as KCNQ1 pot inactive, KCNK3 block inactive, hERG protect -5, KCNQ1 inh inactive and KCNK9 inh inactive.
Screening Cc1ccc(C)c(OCC(=O)Nc2nc3ccc([N+](=O)[O-])cc3s2)c1C returned KCNQ1 pot inactive, KCNK3 block inactive, hERG protect -18, KCNQ1 inh 6* and KCNK9 inh inactive.
For CCOc1nc(NC(=O)NC(=O)c2ccccc2)nc(-c2ccccc2)n1 the results were KCNQ1 pot inactive, KCNK3 block inactive, hERG protect -12, KCNQ1 inh inactive and KCNK9 inh inactive.
Screening CCOc1ccc(N2CC(C(=O)NNC(=O)c3ccc(F)cc3)CC2=O)cc1 (stereo unspecified) returned KCNK3 block inactive.
For COc1cc(-c2nc3ccc(N4CCN(C)CC4)cc3[nH]2)cc(OC)c1OC the results were KCNQ1 pot inactive, KCNK3 block inactive, hERG protect 5.5*, KCNQ1 inh inactive and KCNK9 inh inactive.
For COc1ccc(-n2c(-c3ccc(Br)cc3)c[n+]3c2CCc2ccccc2-3)cc1 the results were KCNQ1 pot inactive, KCNK3 block inactive, hERG protect -25, KCNQ1 inh 10* and KCNK9 inh inactive.
`Cc1cc(C)cc(C(=O)O/N=C(\N)c2ccc(Br)cc2)c1` gave KCNQ1 pot inactive, KCNK3 block inactive, hERG protect -12, KCNQ1 inh inactive and KCNK9 inh inactive.
For CC1CC2OC2CC1COC(=O)C1CC2OC2CC1C (stereo unspecified) the results were KCNK3 block inactive.
`C=CCN(CC=C)C(=S)NC(=O)Cc1cccc2ccccc12` gave KCNQ1 pot 10*, KCNK3 block inactive, hERG protect 10*, KCNQ1 inh inactive and KCNK9 inh inactive.
`COc1ccccc1NC(=O)c1cc2cc(Br)ccc2oc1=N` gave KCNQ1 pot inactive, KCNK3 block inactive, hERG protect -9, KCNQ1 inh inactive and KCNK9 inh inactive.
OCCN(CCO)c1ccc2ccccc2c1 was read as KCNQ1 pot inactive, KCNK3 block inactive, hERG protect -14, KCNQ1 inh inactive and KCNK9 inh inactive.
For COC(=O)c1cccc(C23CC4(C2)[C@H](CN(C)[C@@H]4c2ccccc2)C3c2ccccc2)c1 (stereo partly specified) the results were KCNQ1 pot inactive, KCNK3 block inactive, hERG protect -8, KCNQ1 inh inactive and KCNK9 inh inactive.
`CN(C)C(=O)Nc1ccccc1CC[N+](=O)[O-]` gave KCNQ1 pot inactive, KCNK3 block inactive, hERG protect -2, KCNQ1 inh inactive and KCNK9 inh inactive.
CC1CCC(NC(=O)C2CCN(S(=O)(=O)c3cccc4nonc34)CC2)CC1 (stereo unspecified) was read as KCNQ1 pot inactive, KCNK3 block inactive, hERG protect -8, KCNQ1 inh inactive and KCNK9 inh inactive.
COC(=O)c1ccc(COC(=O)C23CC4CC(CC(O)(C4)C2)C3)o1 was read as KCNQ1 pot inactive, KCNK3 block inactive, hERG protect -9, KCNQ1 inh inactive and KCNK9 inh inactive.
Cc1ccc(Cn2nc(C)c(C(=O)NCC(c3ccc(F)cc3)N3CCOCC3)c2Cl)cc1 (stereo unspecified) was read as KCNK3 block inactive.
For Cc1cc(NS(=O)(=O)c2ccc(NC(=O)Cc3ccc([N+](=O)[O-])cc3)cc2)nc(C)n1 the results were KCNK3 block inactive.
`CC(C)(C)OC(=O)NCCOC(=O)c1[nH]cnc1C(=O)NCc1ccccc1` gave KCNK3 block inactive.
Screening Cc1oc2c(c1C(=O)c1ccccc1)C(=O)C(=O)c1ccccc1-2 returned KCNQ1 pot inactive, KCNK3 block inactive, hERG protect -1, KCNQ1 inh inactive and KCNK9 inh inactive.
For CCCCCCc1cc2cc(C(=O)Nc3ccc(OC)cc3)c(=O)oc2cc1O the results were KCNQ1 pot inactive, KCNK3 block inactive, hERG protect 0, KCNQ1 inh inactive and KCNK9 inh inactive.
Cc1nc(SCC(=O)NC(=O)NCc2ccco2)nc(C)c1C was read as KCNQ1 pot inactive, KCNK3 block inactive, hERG protect 6.7*, KCNQ1 inh inactive and KCNK9 inh inactive.
